ChEMBL document CHEMBL4602735, “Discovery of (1H-Pyrazolo[3,4-c]pyridin-5-yl)sulfonamide Analogues as Hepatitis B Virus Capsid Assembly Modulators by Conformation Constraint” (J Med Chem, 2020)
Each block holds one compound with its values, some of them ahead of it. Activity calls are given as the source filed them. The calls are words filed in the database; no cut-off is given here.

Key:
[1] = Half life in mouse plasma by HPLC analysis; format: ADME, cell-free
Outline: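 Prodrug incubated in plasma at 37 °C, with percent remaining determined by HPLC to derive half-life.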

[2] = Stability in pH 7.4 buffer assessed as compound hydrolysis level after 2 hrs at 37 degC by HPLC analysis; format: physicochemical; settings: pH 7.4, 2 h
Outline: (§1)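 Prodrug incubated in buffer (0.1 M HCl, pH 5.8, 6.8 or 7.4) at 37 °C; percent of compound remaining determined by HPLC; remaining percentage reported after 3 h, stability meaning no hydrolysis after 2 h.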

[3] = Stability in pH 6.8 buffer assessed as compound remaining level at 37 degC by HPLC analysis; format: physicochemical; outline: as §1
[4] = Stability in 0.1M HCl solution assessed as compound remaining level at 37 degC by HPLC analysis; format: physicochemical; settings: buffer; outline: as §1
[5] = Solubility in water at 1 mg at 25 degC by HPLC analysis; format: physicochemical
Outline: (§2)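 Solubility determined in water or 0.067 M phosphate buffer at pH 5.8, 6.8 and 7.4. Values are reported in mg/mL; ND means below the detection limit.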

[6] = Solubility in pH 5.8 phosphate buffer at 1 mg at 25 degC by HPLC analysis; format: physicochemical; outline: as §2
[7] = Solubility in pH 6.8 phosphate buffer at 1 mg at 25 degC by HPLC analysis; format: physicochemical; settings: BLD = below limit of detection; outline: as §2
[8] = system: Hepatitis B virus; assay: Antiviral activity against HBV infected in human HepG2.2.15 cells; format: functional, organism-based; settings: HepG2 2.2.15
[9] = system: Hepatitis B virus; assay: Antiviral activity against HBV infected in human HepAD38 cells assessed as reduction in viral DNA levels incubated for 6 days by PCR analysis; format: functional, organism-based; settings: HePAD38, 144 h
[10] = system: HepG2 2.2.15; assay: Inhibition of reverse transcriptase in HBV infected in human HepG2.2.15 cells assessed as induction of intracellular viral RNA accumulation at 2 uM for 4 days by qPCR or qRT-PCR relative to control; format: cell-based; settings: Hepatitis B virus
[11] = system: Hepatitis B virus; assay: Antiviral activity against HBV infected in human HepG2.A64 cells containing reverse transcriptase L180M/T184L/M204V mutant assessed as reduction in viral replication incubated for 6 days by PCR analysis; format: functional, organism-based; settings: HepG2.A64, 144 h
Outline: (§3)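 Wild-type HBV replication measured in HepAD38 and HepG2.2.15 cells, lamivudine/entecavir-resistant HBV in HepG2.A64 cells (rtL180M+rtT184L+rtM204V) and multidrug-resistant HBV in HepG2.1403F cells (rtL180M+rtM204V+rtS202G+rtN236T). Read-out is reduction of HBV DNA. EC50 is reported as mean ± SD.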

[12] = system: Hepatitis B virus; assay: Antiviral activity against multidrug-resistant HBV infected in human HepG2.1403F cells assessed as reduction in viral replication incubated for 6 days by PCR analysis; format: functional, organism-based; settings: 144 h; outline: as §3
[13] = system: Hepatitis B virus; assay: Antiviral activity against HBV infected in human HepG2.2.15 cells assessed as reduction in viral DNA levels incubated for 6 days by PCR analysis; format: functional, organism-based; settings: HepG2 2.2.15, 144 h
[14] = Cytotoxicity in human HepG2 cells assessed as induction of cell killing; format: cell-based
[15] = system: Hepatitis B virus; assay: Antiviral activity against HBV infected in […] cells; format: functional, organism-based
[16] = system: Hepatitis B virus; assay: Inhibition of HBsAg secretion in HBV infected human HepG2.2.15 cells at 2 uM for 4 days by ELISA; format: functional, organism-based; settings: HepG2 2.2.15
Outline: (§4)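 HepAD38 or HepG2.2.15 cells were treated at 2 µM for 4 days, with medium replaced every 2 days. Intracellular and extracellular DNA and RNA were quantified by qPCR or qRT-PCR, and HBeAg and HBsAg by ELISA. Results were compared with DMSO vehicle as mean ± SD, using a two-tailed t-test.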

[17] = system: Hepatitis B virus; assay: Inhibition of HBsAg secretion in HBV infected human HepAD38 cells at 2 uM for 4 days by ELISA; format: functional, organism-based; outline: as §4
[18] = system: Hepatitis B virus; assay: Inhibition of HBeAg secretion in HBV infected human HepG2.2.15 cells at 2 uM for 4 days by ELISA relative to control; format: functional, organism-based; settings: HepG2 2.2.15; outline: as §4
[19] = system: Hepatitis B virus; assay: Antiviral activity against HBV infected in human HepAD38 cells assessed as inhibition of intracellular viral RNA accumulation at 2 uM for 4 days by qPCR or qRT-PCR relative to control; format: functional, organism-based; outline: as §4
[20] = system: Hepatitis B virus; assay: Antiviral activity against HBV infected in human HepAD38 cells assessed as inhibition of intracellular viral DNA accumulation at 2 uM for 4 days by qPCR or qRT-PCR relative to control; format: functional, organism-based; outline: as §4
[21] = system: Hepatitis B virus; assay: Antiviral activity against HBV infected in human HepG2.2.15 cells assessed as inhibition of intracellular viral DNA accumulation at 2 uM for 4 days by qPCR or qRT-PCR relative to control; format: functional, organism-based; settings: HepG2 2.2.15; outline: as §4
[22] = system: Hepatitis B virus; assay: Antiviral activity against HBV infected in human HepAD38 cells assessed as inhibition of intracellular total viral RNA accumulation at 2 uM for 4 days by qPCR or qRT-PCR relative to control; format: functional; outline: as §4
[23] = Cytotoxicity in human HepAD38 cells assessed as induction of cell killing; format: cell-based
[24] = system: Hepatitis B virus; assay: Induction of capsid assembly of recombinant HBV core protein 149 (1 to 149 residues) at 10 uM incubated overnight by electron microscopy
Outline: (§5)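 Core protein N-terminal domain Cp149 (aa 1-149, 5 μM) incubated with compound (10 μM) or DMSO overnight at 37 °C in 150 mM NaCl, 50 mM HEPES, pH 7.4. Assembly is read by EM and by size-exclusion chromatography. In SEC, capsids elute early (about 1.08 mL) and dimers late (about 1.97 mL). Peak AUCs and the capsid/dimer AUC ratio are calculated.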

[25] = system: Hepatitis B virus; assay: Induction of capsid assembly of recombinant HBV core protein 149 (1 to 149 residues) at 10 uM incubated overnight by SEC analysis; outline: as §5
[26] = system: Hepatitis B virus; assay: Induction of capsid assembly of recombinant HBV core protein 149 (1 to 149 residues) assessed as capsid peak AUC at 10 uM incubated overnight by UV detector based analysis (reference value: 0.96); outline: as §5
[27] = system: Hepatitis B virus; assay: Induction of capsid assembly of recombinant HBV core protein 149 (1 to 149 residues) assessed as Cp dimer peak AUC at 10 uM incubated overnight by UV detector based analysis (reference value: 1.63); outline: as §5
[28] = system: Hepatitis B virus; assay: Induction of capsid assembly of recombinant HBV core protein 149 (1 to 149 residues) assessed as capsid peak AUC/Cp dimer peak AUC at 10 uM incubated overnight by UV detector based analysis (reference value: 0.59); outline: as §5
[29] = system: Hepatitis B virus; assay: Antiviral activity against HBV genotype D in hydrodynamic injection-based C57BL/6 mouse model of HBV infection assessed as inhibition of HBV replication at 50 mg/kg, po dosed once daily for 7 days by real-time PCR analysis; format: functional, organism-based
[30] = system: Hepatitis B virus; assay: Antiviral activity against HBV genotype D in hydrodynamic injection-based C57BL/6 mouse model of HBV infection assessed as inhibition of serum HBV DNA level at 50 mg/kg, po dosed twice daily for 7 days by real-time PCR analysis; format: functional, organism-based
[31] = system: Hepatitis B virus; assay: Antiviral activity against HBV genotype D in hydrodynamic injection-based C57BL/6 mouse model of HBV infection assessed as inhibition of liver HBV DNA level at 50 mg/kg, po dosed twice daily for 7 days by real-time PCR analysis; format: functional, organism-based
[32] = system: Hepatitis B virus; assay: Antiviral activity against HBV genotype D in hydrodynamic injection-based C57BL/6 mouse model of HBV infection assessed as inhibition of serum HBV DNA level at 100 mg/kg, po dosed twice daily for 7 days by real-time PCR analysis; format: functional, organism-based
[33] = system: Hepatitis B virus; assay: Antiviral activity against HBV genotype D in hydrodynamic injection-based C57BL/6 mouse model of HBV infection assessed as inhibition of liver HBV DNA level at 100 mg/kg, po dosed twice daily for 7 days by real-time PCR analysis; format: functional, organism-based
[34] = system: Hepatitis B virus; assay: Antiviral activity against HBV genotype D in hydrodynamic injection-based C57BL/6 mouse model of HBV infection assessed as inhibition of serum HBV DNA level at 200 mg/kg, po dosed twice daily for 7 days by real-time PCR analysis; format: functional, organism-based
[35] = system: Hepatitis B virus; assay: Antiviral activity against HBV genotype D in hydrodynamic injection-based C57BL/6 mouse model of HBV infection assessed as inhibition of liver HBV DNA level at 200 mg/kg, po dosed twice daily for 7 days by real-time PCR analysis; format: functional, organism-based
[36] = Selectivity index, ratio of CC50 for cytotoxicity in human HepAD38 cells assessed as induction of cell killing to EC50 for antiviral activity against HBV infected in human HepAD38 cells assessed as reduction in viral DNA levels incubated for 6 days by PCR analysis; format: toxicity, cell-based; settings: read-out: Ratio CC50/EC50
[37] = system: Hepatitis B virus; assay: Antiviral activity against HBV genotype D in hydrodynamic injection-based C57BL/6 mouse model of HBV infection assessed as inhibition of HBV replication at 100 mg/kg, po dosed once daily for 7 days by real-time PCR analysis; format: functional, organism-based
[38] = Cytotoxicity in human HepG2 cells assessed as induction of cell killing
[39] = Stability in pH 7.4 buffer assessed as compound remaining level after 3 hrs at 37 degC by HPLC analysis; format: physicochemical; settings: read-out: Stability; outline: as §1
[40] = Stability in pH 5.8 buffer assessed as compound remaining level at 37 degC by HPLC analysis; format: physicochemical; outline: as §1
[41] = system: Hepatitis B virus; assay: Antiviral activity against HBV infected in human HepAD38 cells; format: functional, organism-based

Compound: Nc1ccn([C@@H]2CS[C@H](CO)O2)c(=O)n1 [LAMIVUDINE]
EC50 [9]: 70 nM
inhibition [10]: Active
EC50 [11]: > 10000 nM
EC50 [12]: > 10000 nM
EC50 [13]: 3.8 nM
CC50 [14]: > 100000 nM

Compound: CCC(C)NS(=O)(=O)c1ccc(F)c(C(=O)Nc2ccc(F)c(F)c2)c1 (stereo not drawn)
EC50 [15]: 300 nM

Compound: CCOC(=O)C1=C(CN2CCOCC2)NC(c2nccs2)=NC1c1ccc(F)cc1Br (stereo not drawn)
EC50 [9]: 13 nM
inhibition [16]: inactive
inhibition [17]: inactive
inhibition [18]: Active
inhibition [19]: Active
inhibition [20]: Active
inhibition [21]: Active
inhibition [22]: Active
EC50 [11]: 6.3 nM
EC50 [12]: 42 nM
EC50 [13]: 6.6 nM

Compound: O=S(=O)(c1ccc2c(c1)c(Nc1cc(F)c(F)c(F)c1)nn2C1CC1)N1CCC(O)CC1
EC50 [9]: 270 nM
CC50 [23]: 100000 nM
Activity [24]: Active
Activity [25]: Active
AUC [26]: 0.56
AUC [27]: 0.39
AUC [28]: 1.43

Compound: Cc1cc(Nc2nn(C3CC3)c3cnc(S(=O)(=O)N4CCC(OC(=O)CN(C)C)CC4)cc23)ccc1F
Activity [29]: inactive
Activity [30]: Active
Activity [31]: Active
Activity [32]: Active
Activity [33]: Active
Activity [34]: Active
Activity [35]: Active

Compound: CC[C@@H](C)NS(=O)(=O)c1ccc(F)c(C(=O)Nc2ccc(F)c(F)c2)c1
EC50 [9]: 310 nM
selectivity ratio at 144 h [36]: 129
EC50 [11]: 48 nM
EC50 [12]: 74 nM
EC50 [13]: 280 nM
CC50 [14]: 39800 nM
Activity [37]: inactive
CC50 [38]: 39800 nM

Continued, in another order:

half-life [1]: 47.2 min
Stability [2]: Stable
Stability [3]: Unstable
Stability [4]: Stable
solubility [5]: 1510 µg/mL
solubility [6]: 290 µg/mL
solubility [7]: Bld
Compound: Cc1cc(Nc2nn(C3CC3)c3cnc(S(=O)(=O)N4CCC(OC(=O)CN(C)C)CC4)cc23)ccc1F.O=C(O)C(F)(F)F

EC50 [8]: 53 nM
Compound: COC(=O)C1=C(C)NC(c2ncc(F)cc2F)=N[C@H]1c1ccc(F)cc1Cl

half-life [1]: 31.2 min
remaining at 3 h [39]: 55.6%
Stability [3]: 80.2%
Stability [40]: 85.7%
Compound: Cc1cc(Nc2nn(C3CC3)c3cnc(S(=O)(=O)N4CCC(OC(=O)[C@H](C)N)CC4)cc23)ccc1F.O=C(O)C(F)(F)F

EC50 [41]: 130 nM
Compound: COc1ccccc1/C(Br)=C(\NC(=O)c1ccc([N+](=O)[O-])cc1)C(=O)N1CCCCC1
inhibition [16]: inactive
inhibition [17]: inactive
inhibition [19]: Active
inhibition [20]: Active
inhibition [21]: Active
